Measurements taken from ChEMBL document CHEMBL4038331 (J Med Chem, 2017).
Active and inactive are the calls of the source. The calls are words filed in the database; no cut-off is given here.

Legend:
[1] = Antioxidant activity assessed as DPPH radical scavenging activity measured every minute for 45 mins; type: functional
Procedure, shortened: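 DPPH• ethanolic solution diluted to absorbance 0.72 ± 0.02 at 515 nm. Ethanolic test solutions (50–500 μM) were added in triplicate and read at 515 nm. Inhibition was taken against an ethanol blank (100% radical), and IC50 was read from dose–response curves.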

[2] = Antioxidant activity assessed as ABTS radical scavenging activity measured each minute for 15 mins by spectrophotometric analysis; type: functional
Procedure, shortened: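 ABTS•+ generated from 7 mM ABTS plus potassium persulfate, held 16 h dark at room temperature, then diluted in ethanol to absorbance 0.72 ± 0.02. Ethanolic test solutions (10–500 μM) were added to radical solution in triplicate. Inhibition was taken against an ethanol blank (100% radical), and IC50 was read from dose–response curves.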

[3] = Antioxidant activity assessed as GO radical scavenging activity measured for 30 mins in absence of light; type: functional
Procedure, shortened: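 Ethanolic GO• (5 mM stock) diluted to absorbance 1.00 ± 0.02 at 428 nm. Test solutions (5–75 μM in ethanol) were added in triplicate and read at 428 nm at room temperature. Inhibition was taken against an ethanol blank (100% radical).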

[4] = Redox potential of compound in Ag/AgCl-NaCl containing phosphate buffer at 0.1 mM at pH 7.4 by cyclic voltammetric analysis
Procedure, shortened: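 Voltammetry used a glassy carbon working electrode, Pt counter and Ag/AgCl reference. Compound was at 0.1 mM final (10 mM ethanolic stock) in pH 7.4 potassium phosphate electrolyte.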

[5] = Lipophilicity of compound in Ag/AgCl-NaCl containing PET membrane assessed as tranfer potential at pH 7; type: physicochemical
Procedure, shortened: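 Transfer across a liquid–liquid interface on a microporous PET membrane, with 1,6-dichlorohexane organic phase containing BTPPATPBCl. A gelled 2 mM BTPPACl + 2 mM NaCl reference was used, with 10 mM Tris-HCl pH 7.0 aqueous electrolyte.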

[6] = Iron chelating activity in ammonium acetate buffer assessed as inhibition of [Fe(ferrozine)3]2+ formation at 100 uM at pH 6.7 measured after 10 mins by spectrophotometric analysis
Procedure, shortened: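 Ferrozine assay in ammonium acetate buffer pH 6.7. Compound (100 μM) plus ammonium iron(II) sulfate (20 μM) for 10 min, read at 562 nm. Ferrozine was added, incubated 10 min at 37 °C, and re-read at 562 nm. The first reading was subtracted, with a DMSO blank and EDTA = 100%. Three experiments.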

Liver [7] = assay: Drug uptake in rat liver intra-mitochondria at 1 uM in presence of succinate/valinomycin by TPP+-based electrode assay; type: ADME, tissue-based
Procedure, shortened: (§1)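 TPP+-selective electrode with rat liver mitochondria (0.5 mg/mL) in 120 mM KCl, 10 mM HEPES pH 7.2, 1 mM EGTA at 37 °C with rotenone 1.5 μM. Five 1 μM additions calibrated the electrode, then succinate 10 mM was added, then valinomycin 0.2 μg/mL. The accumulation ratio assumed a matrix volume of ~0.5 μL/mg with a binding correction.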

Liver [8] = assay: Drug uptake in rat liver extra-mitochondria at 1 uM in presence of succinate/valinomycin by TPP+-based electrode assay; type: ADME, tissue-based; procedure, shortened: as §1
Liver [9] = assay: Ratio of drug level in rat liver intra-mitochondria to extra-mitochondria at 1 uM in presence of succinate/valinomycin by TPP+-based electrode assay; type: ADME, tissue-based; procedure, shortened: as §1
Liver [10] = assay: Antioxidant activity in rat liver mitochondria assessed as inhibition of ADP/FeSO4-induced lipid peroxidation at 5 uM preincubated for 5 mins followed by ADP/FeSO4 addition; type: functional
Procedure, shortened: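 Rat liver mitochondria (2 mg) in 100 mM KCl, 10 mM Tris-HCl pH 7.6, with glutamate/malate (5/2.5 mM) at 37 °C. After 5 min with compound (5 μM), peroxidation was started with ADP/0.1 mM FeSO4. The lag phase of O2 consumption was measured by Clark electrode and expressed as % of control. Six experiments.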

Liver [11] = assay: Induction of basal oxygen consumption under nonphosphorylative conditions in rat liver mitochondria after 5 mins in presence of glutamate/malate; type: functional
Procedure, shortened: (§2)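 Glutamate/malate (10/5 mM) or succinate (5 mM) was the substrate, with compound 2.5–10 μM for 5 min (state 2). ADP was added (125 nmol glutamate/malate; 75 nmol succinate), then oligomycin 2 μg/mL, then FCCP 1 μM. RCR and ADP/O were calculated. Seven experiments.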

Liver [12] = assay: Induction of ADP-stimulated respiration in rat liver mitochondria after 5 mins in presence of succinate; type: functional; procedure, shortened: as §2
HepG2 [13] = assay: Cytotoxicity against human HepG2 cells assessed as reduction in cell density at 0.5 to 100 uM after 48 hrs by SRB assay; type: cell-based; details: hepg2, 48 h
HepG2 [14] = assay: Antioxidant activity in human HepG2 cells assessed as reduction in H2O2-induced cell toxicity at 100 uM preincubated for 1 hr followed by H2O2 addition for 48 hrs by SRB assay; type: functional, cell-based
Procedure, shortened: (§3)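 HepG2 cells, grown in high-glucose DMEM with 10% FBS at 37 °C and 5% CO2, seeded at 2 × 10^4 cells/500 μL. Cells were preincubated with compound, then given 250 μM FeSO4 or 250 μM H2O2. Cell mass was read by SRB (fixed, stained, OD 540 nm) as % of untreated control. Four independent experiments.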

HepG2 [15] = assay: Antioxidant activity in human HepG2 cells assessed as reduction in FeSO4-induced cell toxicity at 100 uM preincubated for 1 hr followed by FeSO4 addition for 48 hrs by SRB assay; type: functional, cell-based; procedure, shortened: as §3
HepG2 [16] = assay: Cytotoxicity against human HepG2 cells assessed as chromatin condensation at 100 uM after 48 hrs Hoechst 33342-staining based epifluorescence microscopic analysis; type: cell-based; details: hepg2, 48 h
Procedure, shortened: (§4)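 HepG2 cells on coverslips (8 × 10^4 cells/2 mL) were treated 48 h. In the last 30 min, cells were stained with TMRM (100 nM) and Hoechst 33342 (1 μg/mL) in HBSS pH 7.4 at 37 °C in the dark. Live cells were imaged by fluorescence microscopy, four random fields per well, three experiments.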

HepG2 [17] = assay: Cytotoxicity against human HepG2 cells assessed as mitochondrial depolarization at 100 uM after 48 hrs TMRM-staining based epifluorescence microscopic analysis; type: cell-based; details: hepg2, 48 h; procedure, shortened: as §4
HepG2 [18] = assay: Antioxidant activity in human HepG2 cells assessed as intracellular GSH content per ug of protein at 100 uM after 48 hrs by HPLC analysis (reference value: 17.81 nmol); type: functional
HepG2 [19] = assay: Cytotoxicity against human HepG2 cells assessed as depletion of intracellular GSH content at 100 uM after 48 hrs by HPLC analysis; type: cell-based; details: hepg2, 48 h
Procedure, shortened: (§5)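 HepG2 cells (4 × 10^5 per 100 mm dish) were incubated 48 h, collected and stored at −80 °C in PBS. Reduced GSH was measured by reverse-phase HPLC with detection at 515 nm and expressed as nmol GSH/μg protein. Four experiments.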

Liver [20] = assay: Induction of basal respiration in rat liver mitochondria measured 5 mins after ADP phosphorylation in presence of glutamate/malate; type: functional; procedure, shortened: as §2
Liver [21] = assay: Increase in oligomycin-inhibited respiration in rat liver mitochondria after 5 mins in presence of glutamate/malate; type: functional; procedure, shortened: as §2
Liver [22] = assay: Increase in oligomycin-inhibited respiration in rat liver mitochondria after 5 mins in presence of succinate; type: functional; procedure, shortened: as §2
Liver [23] = assay: Induction of basal respiration in rat liver mitochondria measured 5 mins after ADP phosphorylation in presence of succinate; type: functional; procedure, shortened: as §2
Liver [24] = assay: Induction of basal oxygen consumption under nonphosphorylative conditions in rat liver mitochondria after 5 mins in presence of succinate; type: functional; procedure, shortened: as §2
Liver [25] = assay: Induction of ADP-stimulated respiration in rat liver mitochondria after 5 mins in presence of glutamate/malate; type: functional; procedure, shortened: as §2
Liver [26] = assay: Decrease in oxidative phosphorylation efficiency in rat liver mitochondria assessed as reduction in coupling between ATP systhesis and oxygen consumption after 5 mins in presence of glutamate/malate; type: functional; procedure, shortened: as §2
Liver [27] = assay: Decrease in oxidative phosphorylation efficiency in rat liver mitochondria assessed as reduction in coupling between ATP systhesis and oxygen consumption after 5 mins in presence of succinate; type: functional; procedure, shortened: as §2
Liver [28] = assay: Decrease in oxidative phosphorylation efficiency in rat liver mitochondria assessed as reduction in respiratory control ratio after 5 mins in presence of glutamate/malate; type: functional; procedure, shortened: as §2
Liver [29] = assay: Induction of membrane hyperpolarization in rat liver mitochondria assessed as change in repolarization potential at 2.5 uM; type: functional
Procedure, shortened: (§6)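 Safranine (5 μM) fluorescence (ex 495/em 586 nm) at 25 °C. Rat liver mitochondria (0.5 mg/2 mL) were in 200 mM sucrose, 1 mM KH2PO4, 10 mM Tris pH 7.4, 10 μM EGTA with glutamate/malate or succinate, after 5 min with 2.5–10 μM. ADP 25 nmol depolarised, then FCCP 1 μM was added. A valinomycin calibration in K+-free medium was used, five experiments.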

Liver [30] = assay: Inhibition of ADP-induced membrane depolarization in succinate energized rat liver mitochondria at 5 uM preincubated for 5 mins followed by ADP addition measured by safranine-based spectrofluorometric analysis; type: functional, tissue-based; procedure, shortened: as §6
[31] = Induction of mPTP in energized rat liver mitochondria at 2.5 to 10 uM after 5 mins in presence of succinate by spectrophotometric analysis
Rattus norvegicus = organism: Rattus norvegicus; assay: Inhibition of mPTP in energized rat liver mitochondria at 2.5 to 10 uM after 5 mins in presence of succinate by spectrophotometric analysis
HepG2 [32] = assay: Antioxidant activity in human HepG2 cells assessed as intracellular GSH content per ug of protein at 2.5 uM after 48 hrs by HPLC analysis (reference value: 17.81 nmol); type: functional
HepG2 [33] = assay: Cytotoxicity against human HepG2 cells assessed as reduction in cell density at >2.5 uM after 48 hrs by SRB assay; type: cell-based; details: hepg2, 48 h
HepG2 [34] = assay: Antioxidant activity in human HepG2 cells assessed as reduction in H2O2-induced cell toxicity at 2.5 uM preincubated for 1 hr followed by H2O2 addition for 48 hrs by SRB assay; type: functional, cell-based; procedure, shortened: as §3
HepG2 [35] = assay: Antioxidant activity in human HepG2 cells assessed as reduction in FeSO4-induced cell toxicity at 2.5 uM preincubated for 1 hr followed by FeSO4 addition for 48 hrs by SRB assay; type: functional, cell-based; procedure, shortened: as §3
HepG2 [36] = assay: Cytotoxicity against human HepG2 cells assessed as chromatin condensation at 2.5 uM after 48 hrs Hoechst 33342-staining based epifluorescence microscopic analysis; type: cell-based; details: hepg2, 48 h; procedure, shortened: as §4
HepG2 [37] = assay: Cytotoxicity against human HepG2 cells assessed as mitochondrial depolarization at 2.5 uM after 48 hrs TMRM-staining based epifluorescence microscopic analysis; type: cell-based; details: hepg2, 48 h; procedure, shortened: as §4
HepG2 [38] = assay: Cytotoxicity against human HepG2 cells assessed as depletion of intracellular GSH content at 2.5 uM after 48 hrs by HPLC analysis; type: cell-based; details: hepg2, 48 h; procedure, shortened: as §5

Row | SMILES | IC50 [1] [µM] | IC50 [2] [µM] | IC50 [3] [µM] | Activity [4] [V] | Activity [5] [V] | Drug uptake (Liver [7]) [mM] | Drug uptake (Liver [8]) [µM] | Ratio (Liver [9]) | inhibition (Liver [10]) | Activity (Liver [11]) | Activity (Liver [12]) | Activity (Liver [20]) | Activity (Liver [21]) | Activity (Liver [22]) | Activity (Liver [23]) | Activity (Liver [24]) | Activity (Liver [25]) | Activity (Liver [26]) | Activity (Liver [27]) | Activity (Liver [28]) | also measured
1 | CS(=O)(=O)[O-].O=C(/C=C/c1cc(O)c(O)c(O)c1)NCCCCCC[P+](c1ccccc1)(c1ccccc1)c1ccccc1 | 19 | 12.2 | 3.1 | 0.034 | 0.498 | 2 | 2.4 | 2100 | Active | Dose-dependent effect | Dose-dependent effect | Dose-dependent effect | Dose-dependent effect | Dose-dependent effect | Dose-dependent effect | Dose-dependent effect | Dose-dependent effect | Dose-dependent effect | Dose-dependent effect | Dose-dependent effect | inhibition [6]: Active; Activity (HepG2 [13]): Non-Toxic; inhibition (HepG2 [14]): Active; inhibition (HepG2 [15]): Active; Activity (HepG2 [16]): Non-Toxic; Activity (HepG2 [17]): Non-Toxic; Activity (HepG2 [18]): 26.94 nmol; Activity (HepG2 [19]): Non-Toxic
2 | CS(=O)(=O)[O-].O=C(/C=C/c1ccc(O)c(O)c1)NCCCCCCCCCC[P+](c1ccccc1)(c1ccccc1)c1ccccc1 | 25.9 | 23.5 | 2.7 | 0.174 | 0.291 | 4.7 | 1.9 | 2700 | Active | Dose-dependent effect | Dose-dependent effect | Dose-dependent effect | Dose-dependent effect | Dose-dependent effect | Dose-dependent effect | Dose-dependent effect | Dose-dependent effect | Dose-dependent effect | Dose-dependent effect | Dose-dependent effect | Activity (Liver [29]): 10 mV; inhibition (Liver [30]): Active; Activity [31]: Non-Toxic; inhibition (Rattus norvegicus): Active; Activity (HepG2 [32]): 20.85 nmol; Activity (HepG2 [33]): Toxic; inhibition (HepG2 [34]): Active; inhibition (HepG2 [35]): Active; Activity (HepG2 [36]): Non-Toxic; Activity (HepG2 [37]): Non-Toxic; Activity (HepG2 [38]): Non-Toxic
